This is a sample that favours compounds with a hit; in the whole collection about 2.9% have one here.
SENP7 block: blocks the human protease SENP7; Q9BQF6; recombinant SENP7, Z-RLRGG-aminoluciferin luminescence, 40 min; inhibition, % at 5 µM; 330,000 tested, 1.5% active;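 active = inhibition above about 50% at the single test dose, limit read from the data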;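 note: plate controls were DMSO with enzyme for no effect and no enzyme buffer wells for full effect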
Target sequence (Q9BQF6 706-1050 limits assumed): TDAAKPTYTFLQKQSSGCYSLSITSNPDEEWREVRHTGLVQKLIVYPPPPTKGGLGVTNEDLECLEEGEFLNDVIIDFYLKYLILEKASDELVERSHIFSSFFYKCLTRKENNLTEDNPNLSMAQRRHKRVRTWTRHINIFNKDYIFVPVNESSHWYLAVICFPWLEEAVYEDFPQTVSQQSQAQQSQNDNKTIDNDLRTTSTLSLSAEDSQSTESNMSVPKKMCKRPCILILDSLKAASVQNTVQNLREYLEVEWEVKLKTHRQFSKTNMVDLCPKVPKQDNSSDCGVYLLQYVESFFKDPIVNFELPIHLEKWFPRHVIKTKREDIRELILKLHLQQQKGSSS
HSP90 refold inh: HSP90 refolding inhibition in rabbit reticulocyte lysate; luciferase refolding luminescence, 3 h; inhibition, % at 5.6 µM; 290,000 tested, 0.91% active; AID 1789;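 active = inhibition above the screen-wide mean plus 3 SD, computed separately per campaign, cut at about 16% in these data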;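 note: 0% = DMSO wells and 100% = 60 µM geldanamycin wells; inhibitors lower the luminescence because luciferase stays unfolded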
SENP1 FRET inh: SENP1 (human) catalytic domain inhibition. 360,000 tested, 0.21% active. Q9P0U3. inhibition, % at 10 µM. recombinant SENP1 catalytic domain, CyPet-SUMO1-YPet FRET cleavage;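 active = inhibition at least 30% at 10 µM, raw YFP signal under a set limit, fluorescence ratio 0.5 to 1.5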;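 note: 0% = enzyme with DMSO and 100% = no enzyme wells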
Target sequence (Q9P0U3 419-644 limits assumed): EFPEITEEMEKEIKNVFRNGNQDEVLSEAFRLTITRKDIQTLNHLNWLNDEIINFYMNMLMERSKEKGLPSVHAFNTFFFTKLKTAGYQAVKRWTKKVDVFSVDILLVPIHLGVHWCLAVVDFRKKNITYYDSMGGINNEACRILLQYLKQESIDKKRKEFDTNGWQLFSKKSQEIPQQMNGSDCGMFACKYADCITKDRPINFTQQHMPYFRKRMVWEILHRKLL
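Material: hSENP1 catalytic domain, recombinant; medium: Tris pH 8 with BME, BSA, NP40 and catalase; compound: single concentration of 10 µM compound, 0.5% DMSO final; technique: FRET read of cyan and yellow fluorescence; timing: 50 min enzyme reaction, room temperature, light-protected; reagent: SFCypet-SUMO1-SFYpet substrate at 25 nM; control set: no-enzyme low, enzyme-DMSO high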
SENP8 block-1: SENP8 protease inhibition; 330,000 tested, 1.2% active; purified SENP8, Z-RLRGG-aminoluciferin cleavage, luminescence; Q96LD8; inhibition, % at 10 µM; AID 2540; in the data active = inhibition above about 50%
SENP6 block: inhibitors of human SENP6 protease; Recombinant SENP6 catalytic domain, aminoluciferin luminescence; inhibition, % at 10 µM; 330,000 tested, 1.8% active; AID 2599;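 active = inhibition above about 50% at the single tested dose, limit read from the data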;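 note: plate controls were DMSO wells with enzyme for no effect and DMSO wells lacking enzyme for full effect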
SENP8 block-2: inhibitors of human SENP8 protease; 360,000 tested, 0.64% active; recombinant SENP8, Nedd8 substrate fluorescence; Q96LD8; inhibition, % at 20 µM; in the data active = inhibition mostly above about 40%, no sharp cut-off; inactive = mostly below about 27%
SENP8 conf: human SENP8 inhibition, confirmed; 6,200 tested, 40% active; Recombinant SENP8, Z-RLRGG-aminoluciferin luminescence, 60 min; AID 488912; inhibition, % at 12.5 µM; shares compounds with SENP7 block;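 active = mean inhibition across replicates above about 50%, limit read from the data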
SENP6 confirm: human SENP6 inhibition, confirmed | shares compounds with SENP7 block | recombinant SENP6, Z-RLRGG-aminoluciferin luminescence | inhibition, % at 12.5 µM | 6,200 tested, 58% active | AID 488915
SENP7 conf: human SENP7 inhibition, confirmed; shares compounds with SENP7 block; AID 488917; recombinant SENP7, Z-RLRGG-aminoluciferin luminescence, 40 min; inhibition, % at 12.5 µM; 6,200 tested, 69% active
Casp3 SENP sel: selectivity test for SENP inhibitors: human caspase-3 inhibition; shares compounds with SENP7 block; purified caspase-3, Z-DEVD-aminoluciferin luminescence, 60 min; inhibition, % at 12.5 µM; 6,200 tested, 60% active; AID 488918;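 active = mean inhibition above about 50%, limit read from the data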;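 note: plate controls were enzyme with DMSO for no effect and wells without caspase-3 for full effect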
Luc interf: luminescence interference (SENP counter-screen) | shares compounds with SENP7 block | Pre-incubated SENP8/Z-RLRGG-aminoluciferin, luciferase luminescence interference | inhibition, % at 12.5 µM | 6,200 tested, 39% active;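 active = mean inhibition above about 50% when retested at one dose, limit read from the data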;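 note: plate controls were DMSO wells with completed reaction for no effect and substrate without enzyme for full effect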
The depositor's hits bear a star; x = no result given.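 Rule for the calls, unless noted: active = mean inhibition above about 50% in the one-dose retest (limit read from the data); inactive = the rest.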

SMILES	SENP7 block	HSP90 refold inh	SENP1 FRET inh	SENP8 block-1	SENP6 block	SENP8 block-2	SENP8 conf	SENP6 confirm	SENP7 conf	Casp3 SENP sel	Luc interf
Cc1onc(-c2ccccc2)c1C(=O)Nc1ncc([N+](=O)[O-])s1	-2	-4	-43	10	2	18	x	x	x	x	x
c1ccc(-n2nnc(-c3nccs3)n2)cc1	77*	x	-19	77*	82*	-2	71*	82*	97*	92*	71*
Cc1cccc(N=Nc2c(C)c(C#N)c(O)[nH]c2=O)c1	47	2	16	37	18	24	x	x	x	x	x
Cc1ccc(-c2csc(NC(=O)c3ccc(F)cc3)c2C(=O)O)cc1	58*	3	3	90*	94*	-24	-2	91*	90*	89*	68*
O=C(Nc1c(-c2ccc3c(c2)OCO3)[nH][nH]c1=O)c1ccccc1	x	x	2	x	x	-32	x	x	x	x	x
Clc1ccccc1Nc1nc2ccccc2o1	100*	x	2	95*	95*	4	-4	100*	103*	98*	97*
CC1(OC(=O)C2CCCC2)C(=O)C=C2C=C3CCCN3C=C2C1=O (stereo not given)	6	x	x	3	0	x	x	x	x	x	x
COC(=O)c1ccc(COc2ccc3c(C)c(C)c(=O)oc3c2C)o1	x	3	x	x	x	x	x	x	x	x	x
CCN(CC)S(=O)(=O)c1ccc(N2CCOCC2)c(NC(=S)NC(=O)c2ccco2)c1	-5	0	1	2	12	21	x	x	x	x	x
COc1cccc2c(=O)cn[nH]c12	10	-2	-2	-9	1	-427	x	x	x	x	x
CCN(C[C@H]1N[C@@](C)(C(=O)OC)[C@H]2C(=O)N(C)C(=O)[C@@H]12)C(=O)C1CCCCC1	7	x	1	-2	29	-1	x	x	x	x	x
CN1CCc2nc(SCc3ccc(Cl)cc3)c(C#N)c(-c3cccs3)c2C1	38	3	x	69*	76*	x	-4	2	11	4	2
CCOC(=O)CNC(=O)CSc1ncnc2c1cnn2-c1ccc(C)cc1	13	-3	2	39	52*	-30	13	15	14	46	8
CCC(=O)OCCNc1cc(Sc2nc3ccccc3s2)c2nonc2c1[N+](=O)[O-]	44	4	-14	41	72*	60*	1	12	-4	-2	-3
O=C(/C=C/c1ccc2c(c1)OCO2)c1ccc(F)cc1	34	-3	-5	25	45	-83	x	x	x	x	x
FC(F)Oc1ccc(NC(=S)N2CCc3ccccc32)cc1	11	1	1	23	50*	6	2	-7	23	8	9
COc1ccc(-c2cc(-c3ccc(C)cc3)n[nH]2)c(O)c1	37	-2	1	33	58*	7	49	42	72*	14	32
COc1ccc(C=C2C(=O)c3ccccc3C2=O)cc1O	96*	6	1	94*	95*	13	98*	98*	102*	94*	20
CN1CCc2cc3c(c4c2[C@H]1[C@H](O)c1ccccc1-4)OCO3	43	7	-32	16	59*	-15	33	78*	64*	70*	9
CC[C@]1(C(=O)OC)[C@H]2C(=O)N(C)C(=O)[C@H]2[C@H]2CN(C)C(=NC3CCCCC3)N21	0	x	6	x	x	14	x	x	x	x	x
O=C(O)COc1ccc2occ(C(=O)c3ccccc3)c2c1	12	2	2	12	36	24	x	x	x	x	x
N/C(=N\N=C\c1cccc(O)c1)c1nonc1N	97*	29*	2	95*	95*	18	97*	99*	102*	98*	94*
CC(=O)Nc1cccc(-c2cn3ccc(C)cc3n2)c1	40	2	-1	22	38	-391	x	x	x	x	x
COc1ccc2nc(-c3ccco3)c(-c3ccco3)nc2c1	4	3	-18	22	23	-200	x	x	x	x	x
O=C(Nc1ccc2c(c1)C(=O)NC2=O)c1cccc(Cl)c1	15	-5	0	-5	-6	-423	x	x	x	x	x
SMILES	SENP7 block	HSP90 refold inh	SENP1 FRET inh	SENP8 block-1	SENP6 block	SENP8 block-2	SENP8 conf	SENP6 confirm	SENP7 conf	Casp3 SENP sel	Luc interf
CCCN1CCN(CC(O)COC(c2ccc(OC)cc2)c2ccc(OC)cc2)CC1 (stereo not given)	x	4	5	x	x	15	x	x	x	x	x
Cc1ccc(OCc2nnn(CC(=O)NS(=O)(=O)c3c(C)noc3C)c2-c2ccccc2)cc1	x	x	2	x	x	8	x	x	x	x	x
CC(C)CNC(=S)NNC(=O)c1csc2c1CCCC2	50*	-2	1	11	12	8	1	2	-4	-2	-2
Cc1nc2ccc(-c3nc4ccccc4o3)cc2[nH]1	62*	4	2	28	8	-361	63*	59*	84*	60*	64*
COc1ccc(/C=C2/SC(=S)N(CCCC(=O)N3CCN(C)CC3)C2=O)cc1	69*	6	-32	54*	65*	16	58*	60*	86*	67*	69*
C=CCN(C(=O)CNS(=O)(=O)c1ccccc1)C(C(=O)NCCOC)c1cccnc1 (stereo not given)	4	-1	-3	1	-6	2	x	x	x	x	x
Cc1cc(C)cc(N=c2c([N+](=O)[O-])nn(-c3ccc4c(c3)OCCO4)n2O)c1	5	4	2	3	12	21	x	x	x	x	x
Cc1cccc(-n2ncc3c(N(C)C4CCCCC4)ncnc32)c1	60*	x	-47	68*	67*	-3	-12	-7	-4	1	19
Cc1sc2nc(-c3cccs3)oc(=O)c2c1C	51*	4	-26	35	15	-35	39	36	60*	32	50
Cc1[nH]n(C(N)=S)c(=O)c1N=Nc1ccc(S(=O)(=O)N2CCCC2)cc1	16	7	5	8	41	22	x	x	x	x	x
COc1ccc(OC)c2c1C(=O)c1ccccc1C2=O	11	-1	x	7	14	x	x	x	x	x	x
Cc1ccc(N=Nc2c(O)n(CN3CCOCC3)c3ccccc23)cc1	84*	-4	-2	78*	67*	6	33	88*	98*	63*	26
O=c1c2c(nc3cc(-c4ccc(Cl)cc4)[nH]n13)CCS2	73*	-5	-37	85*	88*	-397	-2	2	4	24	12
O=C1NC(=O)/C(=C\c2ccc(OCc3ccccc3)cc2)S1	-2	1	2	45	64*	16	17	33	-1	6	6
COc1ccc(/C=N/NC(=O)CNS(=O)(=O)c2ccccc2)cc1	4	x	2	6	-17	9	x	x	x	x	x
COc1ccc2c(c1OC)C(=O)N1c3ccccc3SC21 (stereo not given)	12	0	-1	28	50*	-307	40	37	78*	58*	29

Screens as filed in PubChem.
